Measurements from ChEMBL document CHEMBL4321868, “Scaffold Simplification Strategy Leads to a Novel Generation of Dual Human Immunodeficiency Virus and Enterovirus-A71 Entry Inhibitors” (J Med Chem, 2020).
Activity calls are given as the source filed them. No cut-off for these calls is given here.

What was measured:
Enterovirus A71 [1] = assay: Antiviral activity against Enterovirus A71 genotype C2 H08300 461812 infected in human RD cells assessed as reduction in virus-induced cell death preincubated for 1 day followed by viral infection and measured after 3 days by microscopic analysis; type: functional; parameters: scale not given: the % may be the effect or the level left
Summary of the method: (§1)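 RD cells were seeded in 96-well plates and infected the next day at low MOI, with serial compound dilutions added at the same time. Plates were incubated at 37 °C, 5% CO2 for 3 days, until untreated infected controls died. Cell death was quantified by MTS/PMS and EC50 calculated from dose-response curves. Values come from more than 2 dose-response curves across more than 1 experiment, with microscopic quality control.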

[2] = Cytotoxicity against human MT4 cells assessed as reduction in cell viability measured after 5 days by MTS/PES assay; type: cell-based
Summary of the method: (§2)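 MT-4 cells (RPMI-1640, 10% FCS, 1% L-glutamine) pre-incubated 30 min at 37 °C with compound, then infected with HIV-1 NL4.3 or HIV-2 ROD according to stock TCID50. After 5 days, CPE scored microscopically and viability read by MTS/PES at A490 to derive EC50; cytotoxicity measured by MTS/PES at 5 days in the same cells. SI = CC50/EC50. Mean ± S.D. of at least 3 experiments.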

RD [3] = assay: Cytotoxicity against human RD cells assessed as adverse effect on cell; type: cell-based
Enterovirus A71 [4] = assay: Antiviral activity against Enterovirus A 71 BrCr infected in human RD cells assessed as reduction in virus-induced cell death preincubated for 1 day followed by viral infection and measured after 3 days by microscopic analysis; type: functional, strain BRCR; parameters: scale not given: the % may be the effect or the level left; summary of the method: as §1
Enterovirus A71 [5] = assay: Antiviral activity against Enterovirus A 71 BrCr infected in human RD cells assessed as reduction in virus-induced cytopathic effect preincubated for 1 day followed by viral infection and measured after 3 days by MTS/PMS method; type: functional, organism-based; conditions: strain BRCR
Summary of the method: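 RD cells seeded in 96-well plates; next day serial compound dilutions plus virus at low MOI added. Incubation at 37 °C, 5% CO₂ until full CPE in untreated infected controls (3 days). Viability read by MTS/PMS; EC50 as 50% inhibition of virus-induced death from dose-response curves. CC50 from uninfected treated cells in the same setup; SI = CC50/EC50.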

[6] = system: Human immunodeficiency virus 2; assay: Antiviral activity against HIV-2 ROD infected in human MT4 cells assessed as reduction in virus-induced cytopathic effect preincubated for 30 mins followed by viral infection and measured after 5 days by MTS assay; conditions: Human immunodeficiency virus 2, ISOLATE ROD
HeLa = assay: Binding affinity to capsid protein VP1 five fold axis in Enterovirus A71 genotype B2 11316 infected in human HeLa cells at 20 uM measured after 1 hr by cryo-electron microscopic analysis; type: cell-based
[7] = system: Human immunodeficiency virus 1; assay: Antiviral activity against HIV1 3B infected in human MT4 cells assessed as reduction in p24 production at 20 uM incubated for 1 hr prior to viral infection followed by compound washout and measured 8 hrs post-infection by ELISA; type: functional, organism-based
RD [8] = assay: Cytotoxicity against human RD cells assessed as induction of cell morphological changes; type: cell-based
Enterovirus A71 [9] = assay: Antiviral activity against Enterovirus A71 genotype B2 11316 infected in human RD cells assessed as reduction in virus-induced cell death preincubated for 1 day followed by viral infection and measured after 3 days by microscopic analysis; type: functional; parameters: scale not given: the % may be the effect or the level left; summary of the method: as §1
[10] = biological target: Envelope glycoprotein gp160 (Human immunodeficiency virus 1) (UniProt Q6QLK5); assay: (§3) Inhibition of biotinylated-heparin binding to recombinant HIV1 3B gp120 by SPR analysis
Summary of the method: (§4)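 SPR at 25 °C in PBS with 5% DMSO, 0.005% Tween20, pH 7.4. Minimally biotinylated heparin captured (880 RU) on streptavidin chip. Recombinant HIV-1 IIIB gp120 (10 nM) alone or premixed with a compound concentration range injected 2 min at 10 μl/min; regenerated with 1 M NaCl/10 mM NaOH. Double-referenced; RU converted to % inhibition vs gp120 alone; nonlinear fit, three experiments.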

[11] = biological target: Envelope glycoprotein gp160 (Human immunodeficiency virus 1, UniProt Q6QLK5); assay: as §3; summary of the method: as §4
Enterovirus A71 [12] = assay: Antiviral activity against Enterovirus A 71 BrCr harboring VP1 S184T mutant infected in human RD cells assessed as reduction in virus-induced cytopathic effect preincubated for 1 day followed by viral infection and measured after 3 days by MTS/PMS method; type: functional, organism-based, strain BRCR
Enterovirus A71 [13] = assay: Antiviral activity against Enterovirus A71 genotype B5 TW/70902/08 infected in human RD cells assessed as reduction in virus-induced cell death preincubated for 1 day followed by viral infection and measured after 3 days by […]; type: functional; parameters: scale not given: the % may be the effect or the level left; summary of the method: as §1
Enterovirus A71 [14] = assay: Antiviral activity against Enterovirus A71 genotype C4 TW/1956/05 infected in human RD cells assessed as reduction in virus-induced cell death preincubated for 1 day followed by viral infection and measured after 3 days by microscopic analysis; type: functional; parameters: scale not given: the % may be the effect or the level left; summary of the method: as §1
Enterovirus A71 [15] = assay: Antiviral activity against Enterovirus A 71 BrCr harboring VP1 S184T/P246S mutant infected in human RD cells assessed as reduction in virus-induced cytopathic effect preincubated for 1 day followed by viral infection and measured after 3 days by MTS/PMS method; type: functional, organism-based, strain BRCR
Enterovirus A71 [16] = assay: Antiviral activity against Enterovirus A 71 BrCr harboring VP1 P246S mutant infected in human RD cells assessed as reduction in virus-induced cytopathic effect preincubated for 1 day followed by viral infection and measured after 3 days by MTS/PMS method; type: functional, organism-based, strain BRCR
[17] = biological target: Envelope glycoprotein gp160 (Human immunodeficiency virus 1) (UniProt Q6QLK5); assay: Binding affinity to recombinant HIV1 3B gp120 by SPR analysis
[18] = system: Human immunodeficiency virus 1; assay: Antiviral activity against HIV1 3B infected in human MT4 cells assessed as reduction in p24 production at 20 uM administered at onset of infection measured 8 hrs post-infection by ELISA; type: functional, organism-based
[19] = biological target: Human immunodeficiency virus type 1 reverse transcriptase (Human immunodeficiency virus 1) (UniProt Q72547); conditions: 3B, MT4, 12 uM
[20] = Selectivity index, ratio of CC50 for human RD cells to EC50 for Enterovirus A71 BrCr infected in human RD cells; type: toxicity, cell-based; conditions: read-out: Ratio CC50/EC50
Summary of the method: (§5)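 RD cells seeded in 96-well plates; next day serial compound dilutions plus virus at low MOI added. Incubation at 37 °C, 5% CO₂ until full CPE in untreated infected controls (3 days). CC50 from uninfected treated cells in the same setup; SI = CC50/EC50.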

Enterovirus A71 [21] = assay: Antiviral activity against Enterovirus A 71 BrCr infected in human RD cells assessed as reduction in viral RNA level at 20 uM preincubated for 1 hr followed by viral infection and measured 8 hrs post-infection by RT-qPCR analysis relative to control; type: functional, strain BRCR; parameters: scale not given: the % may be the effect or the level left
Summary of the method: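 RD cells grown to confluence; compound at 20 μM in 2% FBS medium added 1 h before or 1, 2, 4 h after EV-A71 BrCr infection (MOI 1). Pirodavir 20 μM as entry-inhibitor reference; infected untreated cells as controls. At 8 h post-infection, intracellular RNA isolated and viral RNA quantified by RT-qPCR.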

Enterovirus A71 [22] = assay: Antiviral activity against Enterovirus A 71 BrCr infected in human RD cells assessed as reduction in viral RNA level at 20 uM administered at onset of infection measured 8 hrs post-infection by RT-qPCR analysis relative to control; type: functional, strain BRCR; parameters: scale not given: the % may be the effect or the level left
Enterovirus A71 [23] = assay: Antiviral activity against Enterovirus A71 genotype C2 H08300 461812 infected in human RD cells assessed as reduction in virus-induced cytopathic effect preincubated for 1 day followed by viral infection and measured after 3 days by MTS/PMS method; type: functional, organism-based; conditions: Enterovirus A, genotype C2 H08300 461812, RD; summary of the method: as §5
[24] = Selectivity index, ratio of CC50 for human MT4 cells to EC50 for HIV-1 NL4.3 infected in human MT4 cells
Enterovirus A71 [25] = assay: Antiviral activity against Enterovirus A71 genotype C4 TW/1956/05 infected in human RD cells assessed as reduction in virus-induced cytopathic effect preincubated for 1 day followed by viral infection and measured after 3 days by MTS/PMS method; type: functional, organism-based; conditions: Enterovirus A, genotype C4 TW/1956/05, RD; summary of the method: as §5
Enterovirus A71 [26] = assay: Antiviral activity against Enterovirus A71 genotype B5 TW/70902/08 infected in human RD cells assessed as reduction in virus-induced cytopathic effect preincubated for 1 day followed by viral infection and measured after 3 days by MTS/PMS method; type: functional, organism-based; conditions: Enterovirus A, genotype B5 TW/70902/08, RD; summary of the method: as §5
Enterovirus A71 [27] = assay: Antiviral activity against Enterovirus A71 genotype B2 11316 infected in human RD cells assessed as reduction in virus-induced cytopathic effect preincubated for 1 day followed by viral infection and measured after 3 days by MTS/PMS method; type: functional, organism-based; conditions: Enterovirus A, genotype B2 11316, RD; summary of the method: as §5
[28] = Selectivity index, ratio of CC50 for human MT4 cells to EC50 for HIV1 NL4.3 infected in human MT4 cells; type: toxicity, cell-based; conditions: read-out: Ratio CC50/EC50; summary of the method: as §2
[29] = system: Human immunodeficiency virus 1; assay: Antiviral activity against HIV1 NL4.3 infected in human MT4 cells assessed as reduction in virus-induced cytopathic effect preincubated for 30 mins followed by viral infection and measured after 5 days by MTS assay; type: functional, organism-based; conditions: Human immunodeficiency virus 1, NL4.3, MT4
[30] = Selectivity ratio of EC50 for Enterovirus A 71 BrCr infected in human RD cells to EC50 for Enterovirus A 71 genotype B2 11316 infected in human RD cells; type: functional
[31] = Selectivity ratio of EC50 for Enterovirus A 71 BrCr infected in human RD cells to EC50 for Enterovirus A 71 genotype C4 TW/1956/05 infected in human RD cells; type: functional

Envelope glycoprotein gp160 (Human immunodeficiency virus 1), sequence (Q6QLK5 1-814): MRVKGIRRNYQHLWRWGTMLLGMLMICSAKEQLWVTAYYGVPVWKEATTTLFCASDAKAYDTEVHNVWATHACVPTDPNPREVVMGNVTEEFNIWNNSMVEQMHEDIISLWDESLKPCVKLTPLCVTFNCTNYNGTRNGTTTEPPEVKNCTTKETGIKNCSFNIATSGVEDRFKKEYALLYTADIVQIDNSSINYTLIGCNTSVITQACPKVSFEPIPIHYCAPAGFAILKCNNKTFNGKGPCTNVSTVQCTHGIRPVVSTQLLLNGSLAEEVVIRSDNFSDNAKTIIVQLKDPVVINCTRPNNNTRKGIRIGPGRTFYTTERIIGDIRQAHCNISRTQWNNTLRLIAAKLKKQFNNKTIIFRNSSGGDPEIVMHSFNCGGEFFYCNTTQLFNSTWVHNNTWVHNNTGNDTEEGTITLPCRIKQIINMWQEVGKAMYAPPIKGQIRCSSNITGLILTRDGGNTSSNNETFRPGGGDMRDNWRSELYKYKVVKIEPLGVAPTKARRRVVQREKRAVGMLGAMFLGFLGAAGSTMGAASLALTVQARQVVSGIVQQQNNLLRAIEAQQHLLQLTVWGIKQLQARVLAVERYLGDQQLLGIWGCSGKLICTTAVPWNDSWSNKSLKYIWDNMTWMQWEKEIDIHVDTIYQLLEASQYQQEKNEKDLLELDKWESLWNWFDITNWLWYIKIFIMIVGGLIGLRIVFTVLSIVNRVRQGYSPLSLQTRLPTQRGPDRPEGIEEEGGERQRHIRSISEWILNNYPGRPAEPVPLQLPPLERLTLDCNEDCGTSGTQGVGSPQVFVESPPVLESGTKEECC
Envelope glycoprotein gp160, sequence (Q6QLK5 whole entry): as the sequence (Q6QLK5 1-814) above

SMILES	Activity (Enterovirus A71 [1])	CC50 at 120 h [2]	Activity (RD [3])	Activity (Enterovirus A71 [4])	EC50 (Enterovirus A71 [5])	EC90 (Enterovirus A71 [5])	EC50 [6]	Activity (RD [8])	Activity (Enterovirus A71 [9])	EC50 (Enterovirus A71 [12])	Activity (Enterovirus A71 [13])	Activity (Enterovirus A71 [14])	EC50 (Enterovirus A71 [15])	EC50 (Enterovirus A71 [16])	selectivity ratio [20]	EC50 (Enterovirus A71 [23])	selectivity ratio [24]	EC50 (Enterovirus A71 [25])	EC50 (Enterovirus A71 [26])	EC50 (Enterovirus A71 [27])	also measured
O=C(CCOCC(COCCC(=O)NC(Cc1c(-c2cc(C(=O)O)cc(C(=O)O)c2)[nH]c2ccccc12)C(=O)O)(COCCC(=O)NC(Cc1c(-c2cc(C(=O)O)cc(C(=O)O)c2)[nH]c2ccccc12)C(=O)O)COCCC(=O)NC(Cc1c(-c2cc(C(=O)O)cc(C(=O)O)c2)[nH]c2ccccc12)C(=O)O)NC(Cc1c(-c2cc(C(=O)O)cc(C(=O)O)c2)[nH]c2ccccc12)C(=O)O (stereo not drawn)	100%	> 100000 nM	Non-Toxic	100%	40 to 109 nM	160 nM	20 nM	Non-Toxic	100%	900 nM	100%	100%	300 nM	200 nM	–	–	–	–	–	–	Activity (HeLa): Active; Activity [7]: Active; inhibition [10]: Dose-dependent effect; IC50 [11]: 211 nM; Activity [17]: Dose-dependent effect; Activity [18]: Active
Cc1cn([C@H]2C[C@H](N=[N+]=[N-])[C@@H](CO)O2)c(=O)[nH]c1=O	–	–	–	–	–	–	–	–	–	–	–	–	–	–	–	–	–	–	–	–	inhibition [19]: Active
CCOC(=O)c1ccc(OCCC2CCN(c3ccc(C)nn3)CC2)cc1 [PIRODAVIR]	–	–	–	–	300 nM	600 nM	–	–	–	–	–	–	–	–	> 333	–	–	–	–	–	Activity (Enterovirus A71 [21]): 100%; Activity (Enterovirus A71 [22]): 100%
O=C(CCC(CCC(=O)N[C@H](Cc1c[nH]c2ccccc12)C(=O)O)(CCC(=O)N[C@H](Cc1c[nH]c2ccccc12)C(=O)O)NC(=O)CCOCC(COCCC(=O)NC(CCC(=O)N[C@H](Cc1c[nH]c2ccccc12)C(=O)O)(CCC(=O)N[C@H](Cc1c[nH]c2ccccc12)C(=O)O)CCC(=O)N[C@H](Cc1c[nH]c2ccccc12)C(=O)O)(COCCC(=O)NC(CCC(=O)N[C@H](Cc1c[nH]c2ccccc12)C(=O)O)(CCC(=O)N[C@H](Cc1c[nH]c2ccccc12)C(=O)O)CCC(=O)N[C@H](Cc1c[nH]c2ccccc12)C(=O)O)COCCC(=O)NC(CCC(=O)N[C@H](Cc1c[nH]c2ccccc12)C(=O)O)(CCC(=O)N[C@H](Cc1c[nH]c2ccccc12)C(=O)O)CCC(=O)N[C@H](Cc1c[nH]c2ccccc12)C(=O)O)N[C@H](Cc1c[nH]c2ccccc12)C(=O)O	100%	> 100000 nM	Non-Toxic	100%	280 to 300 nM	500 nM	6600 nM	Non-Toxic	100%	1990 nM	100%	100%	8930 nM	4710 nM	–	1.1 nM	> 43	0.2 nM	0.2 nM	0.4 nM	selectivity ratio [28]: > 43; EC50 [29]: 2300 nM
O=C(CCOCC(COCCC(=O)NC(Cc1c(-c2cccc(C(=O)O)c2)[nH]c2ccccc12)C(=O)O)(COCCC(=O)NC(Cc1c(-c2cccc(C(=O)O)c2)[nH]c2ccccc12)C(=O)O)COCCC(=O)NC(Cc1c(-c2cccc(C(=O)O)c2)[nH]c2ccccc12)C(=O)O)NC(Cc1c(-c2cccc(C(=O)O)c2)[nH]c2ccccc12)C(=O)O (stereo not drawn)	100%	> 100000 nM	Non-Toxic	100%	175 to 190 nM	300 nM	760 nM	Non-Toxic	100%	–	100%	100%	–	–	> 336	7.3 nM	> 50	2 nM	18 nM	52 nM	Ratio EC50 [30]: 4; Ratio EC50 [31]: 88; selectivity ratio [28]: > 50; EC50 [29]: 2000 nM
